Values after ≈ are worked out from the molar mass of the structure shown.
Assays:
[1] = Intrinsic clearance in Sprague-Dawley rat liver microsomes at 0.5 uM in presence of NADPH incubated upto 30 mins by UPLC-MS/MS analysis; format: ADME, Microsome; details: 0.5 h
Procedure, shortened: (§1)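 Compound at 0.5 μM incubated with female CD1 mouse, male Sprague-Dawley rat or pooled human liver microsomes (0.5 mg/mL, 50 mM potassium phosphate, pH 7.4). Reaction started with excess NADPH. Samples taken at 0-30 min, quenched in acetonitrile, analysed by UPLC-MS/MS. Verapamil used as control, single time course.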

[2] = Protein binding in CD1 mouse plasma measured after 5 hr by UPLC-MS/MS analysis based equilibrium dialysis method; format: ADME, cell-free; details: mouse, 5 h
Procedure, shortened: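 Equilibrium dialysis of female CD1 mouse plasma spiked at 10 μg/mL (12-14 kDa membrane) against isotonic buffer for 5 h at ~37°C with shaking. Unbound fraction taken as the buffer/plasma peak-area ratio by UPLC-MS/MS. n=6 replicates, run in triplicate.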

Plasmodium berghei [3] = experiment: Antiplasmodial activity against Plasmodium berghei ANKA infected in NMRI mouse assessed as survival days at 10 mg/kg, po QD for 4 days; format: functional; details: time 4 day
[4] = Half-life in NMRI mouse at 3 mg/kg, iv administered as bolus dose by UPLC-MS/MS analysis; format: ADME, organism-based; details: in vivo
Procedure, shortened: (§2)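 Intravenous bolus solution, 3 mg free base/kg (5 mL/kg; 10% DMSO, 90% saline), given to female NMRI mice (n=3). Compound level in blood determined by UPLC-MS/MS. PK parameters derived from the blood concentration-time curve.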

[5] = Tmax in NMRI mouse at 10 mg/kg, po administered as gavage by UPLC-MS/MS analysis; format: ADME, organism-based; details: in vivo
Procedure, shortened: (§3)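 Female NMRI mice (n=3) dosed by oral gavage as a solution at 10 mg free base/kg (10 mL/kg; vehicle 5 or 10% DMSO, 40% PEG400). Blood levels measured by UPLC-MS/MS. Parameters derived from the blood concentration-time curve.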

[6] = Kinetic aqueous solubility of the compound by laser nephelometry; format: physicochemical; details: read-out: Kinetic_solubility
Procedure, shortened: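 Kinetic solubility measured by laser nephelometry. DMSO serial dilutions diluted into water to give final 100–5 μg/mL at 1.0% DMSO. Read immediately, in triplicate aliquots.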

Plasmodium falciparum [7] = experiment: Antiplasmodial activity against chloroquine-sensitive Plasmodium falciparum 3D7 infected in human red blood cells assessed as growth inhibition by SYBR Green fluorescence assay; format: functional, organism-based, RBC; details: 3D7, Erythrocyte
Procedure, shortened: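 P. falciparum 3D7 grown in 5% human red cells in RPMI 1640 (pH 7.3) with 0.5% Albumax II, hypoxanthine and gentamicin at 37°C under 1% O₂/3% CO₂. Growth measured by SYBR green fluorescence (ex 485/em 528 nm), with mefloquine as assay control. EC50 calculated.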

[8] = Cmax in NMRI mouse at 10 mg/kg, po administered as gavage by UPLC-MS/MS analysis; format: ADME, organism-based; parameters: route oral, dose 10 mg/kg; details: in vivo; procedure, shortened: as §3
[9] = Permeability of the compound at 10 uM incubated for 5 hrs by UPLC-MS/MS analysis based PAMPA method; format: ADME; details: read-out: permeability
Procedure, shortened: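 PAMPA run on a lipid-oil-lipid tri-layer filter at pH 7.4. Compound at 10 μM in PBS (DMSO ≤5%) in donor wells, PBS in acceptor wells, kept 5 h at room temperature. Both compartments quantified by UPLC-MS/MS. Data accepted only when recovery exceeded 70%.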

[10] = Clearance in NMRI mouse blood at 3 mg/kg, iv administered as bolus dose by UPLC-MS/MS analysis; format: ADME, organism-based; procedure, shortened: as §2
[11] = Hepatic extraction in rat during hepatic portal vein study; format: ADME; details: read-out: ERH
MRC5 = experiment: Antiproliferative activity against human MRC5 cells assessed as reduction in cell viability after 68 hrs by resazurin dye based fluorescence assay; details: MRC5, 68 h
Procedure, shortened: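 MRC-5 fibroblasts plated overnight as monolayers, exposed to compound pre-diluted in MEM for 68 h. Resazurin then added (final 50 μM) for 3 h, fluorescence read at ex 528/em 590 nm. Signal converted to % inhibition against high- and no-inhibition controls. Plates accepted at Z' > 0.5.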

[12] = Intrinsic clearance in CD1 mouse liver microsomes at 0.5 uM in presence of NADPH incubated upto 30 mins by UPLC-MS/MS analysis; format: ADME, Microsome; details: 0.5 h; procedure, shortened: as §1
Plasmodium berghei [13] = experiment: Antiplasmodial activity against Plasmodium berghei ANKA infected in NMRI mouse assessed as reduction in parasitemia at 1 mg/kg, po QD for 4 days; format: functional; parameters: scale not given: the % may be the effect or the level left; details: time 4 day
Procedure, shortened: (§4)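 Female NMRI mice (n=3 per group, randomized, not blinded) infected with GFP-transfected P. berghei ANKA. Oral dosing once daily for 4 days in 10% DMSO/40% PEG400/50% water or HPMC suspension vehicle. Parasitaemia measured by flow cytometry on blood collected 96 h after infection. Mice watched for toxicity over 4 h post-dose each day.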

[14] = Intrinsic clearance in human liver microsomes at 0.5 uM in presence of NADPH incubated upto 30 mins by UPLC-MS/MS analysis; format: ADME, Microsome; details: 0.5 h; procedure, shortened: as §1
Plasmodium berghei [15] = experiment: Antiplasmodial activity against Plasmodium berghei ANKA infected in NMRI mouse assessed as survival days at 30 mg/kg, po QD for 4 days; format: functional; details: time 4 day
Plasmodium falciparum [16] = experiment: Antiplasmodial activity against drug resistant Plasmodium falciparum V1/S by [3H]hypoxanthine incorporation assay; format: functional, organism-based
Procedure, shortened: (§5)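 Strains (K1, W2, 7G8, TM90C2A, D6, V1/S resistant; NF54 sensitive) cultured by the Trager and Jensen method; EC50 determined in vitro from [3H]hypoxanthine incorporation.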

Plasmodium yoelii = experiment: Antiplasmodial activity against Plasmodium yoelli liver stage forms; format: functional, organism-based
Plasmodium berghei [17] = experiment: Antiplasmodial activity against Plasmodium berghei ANKA infected in NMRI mouse assessed as reduction in parasitemia at 30 mg/kg, po QD for 4 days; format: functional; parameters: scale not given: the % may be the effect or the level left; details: time 4 day; procedure, shortened: as §4
[18] = Oral bioavailability in NMRI mouse at 10 mg/kg administered via gavage by UPLC-MS/MS analysis; format: ADME, organism-based; details: in vivo; procedure, shortened: as §3
Plasmodium falciparum [19] = experiment: Antiplasmodial activity against drug resistant Plasmodium falciparum W2 by [3H]hypoxanthine incorporation assay; format: functional, organism-based; procedure, shortened: as §5
[20] = Volume of distribution at steady state in NMRI mouse at 3 mg/kg, iv administered as bolus dose by UPLC-MS/MS analysis; format: ADME, organism-based; details: in vivo, read-out: Vdss; procedure, shortened: as §2
Plasmodium falciparum [21] = experiment: Antiplasmodial activity against drug resistant Plasmodium falciparum TM90C2A by [3H]hypoxanthine incorporation assay; format: functional, organism-based; procedure, shortened: as §5
Plasmodium berghei [22] = experiment: Antiplasmodial activity against Plasmodium berghei ookinete form assessed as growth inhibition incubated for 22 hrs by GFP-based fluorescence microscopic analysis; format: functional, organism-based
Plasmodium berghei [23] = experiment: Antiplasmodial activity against Plasmodium berghei ANKA infected in NMRI mouse assessed as reduction in parasitemia at 10 mg/kg, po QD for 4 days; format: functional; parameters: scale not given: the % may be the effect or the level left; details: time 4 day; procedure, shortened: as §4
Plasmodium berghei [24] = experiment: Antiplasmodial activity against Plasmodium berghei infected in NMRI mouse assessed as reduction in parasitemia at 3 mg/kg, po QD for 4 days; format: functional; parameters: scale not given: the % may be the effect or the level left; details: time 4 day; procedure, shortened: as §4
Plasmodium falciparum [25] = experiment: Antiplasmodial activity against drug resistant Plasmodium falciparum D6 by [3H]hypoxanthine incorporation assay; format: functional, organism-based; procedure, shortened: as §5
[26] = target: Voltage-gated inwardly rectifying potassium channel KCNH2 (Homo sapiens, UniProt Q12809); experiment: Inhibition of human ERG by IonWorks patch-clamp electrophysiology method
Sequence of Voltage-gated inwardly rectifying potassium channel KCNH2 (Q12809 whole entry): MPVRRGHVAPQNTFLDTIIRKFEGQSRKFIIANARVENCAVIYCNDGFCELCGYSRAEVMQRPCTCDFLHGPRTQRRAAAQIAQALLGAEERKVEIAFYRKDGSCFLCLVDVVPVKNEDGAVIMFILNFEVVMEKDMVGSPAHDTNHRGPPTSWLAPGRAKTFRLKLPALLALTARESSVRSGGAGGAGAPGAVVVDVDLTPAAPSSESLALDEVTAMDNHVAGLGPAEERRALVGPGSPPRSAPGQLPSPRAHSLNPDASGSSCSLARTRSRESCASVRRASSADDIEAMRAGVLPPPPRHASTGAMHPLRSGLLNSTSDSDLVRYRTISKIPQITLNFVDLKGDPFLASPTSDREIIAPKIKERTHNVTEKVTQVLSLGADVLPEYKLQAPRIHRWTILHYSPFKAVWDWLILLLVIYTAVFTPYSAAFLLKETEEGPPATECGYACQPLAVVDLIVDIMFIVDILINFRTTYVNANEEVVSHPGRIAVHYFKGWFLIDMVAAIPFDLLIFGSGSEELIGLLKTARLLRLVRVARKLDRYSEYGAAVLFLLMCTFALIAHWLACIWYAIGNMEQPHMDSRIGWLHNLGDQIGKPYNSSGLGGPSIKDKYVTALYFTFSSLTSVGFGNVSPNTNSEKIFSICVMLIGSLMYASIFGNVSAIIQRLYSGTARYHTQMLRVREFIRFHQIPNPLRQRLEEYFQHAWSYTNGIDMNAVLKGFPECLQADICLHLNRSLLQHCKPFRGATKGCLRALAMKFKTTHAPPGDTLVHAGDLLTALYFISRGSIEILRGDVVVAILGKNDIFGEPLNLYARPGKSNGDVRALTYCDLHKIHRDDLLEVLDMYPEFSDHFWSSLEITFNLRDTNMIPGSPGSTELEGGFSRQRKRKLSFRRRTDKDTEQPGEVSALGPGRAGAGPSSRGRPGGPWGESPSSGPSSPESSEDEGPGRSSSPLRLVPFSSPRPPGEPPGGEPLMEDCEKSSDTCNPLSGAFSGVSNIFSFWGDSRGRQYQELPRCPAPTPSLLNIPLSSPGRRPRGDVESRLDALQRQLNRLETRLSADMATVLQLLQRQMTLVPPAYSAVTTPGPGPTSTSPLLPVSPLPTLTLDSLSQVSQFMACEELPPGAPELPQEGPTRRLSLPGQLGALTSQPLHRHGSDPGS
Procedure, shortened: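 hERG K⁺ channel inhibition measured by IonWorks patch-clamp electrophysiology. Eight-point concentration-response curves made from 3-fold serial dilutions down from the maximum final assay concentration. Each curve generated on 2 occasions.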

Plasmodium falciparum [27] = experiment: Antiplasmodial activity against drug resistant Plasmodium falciparum K1 by [3H]hypoxanthine incorporation assay; format: functional, organism-based; procedure, shortened: as §5
Plasmodium berghei [28] = experiment: Antiplasmodial activity against GFP-transfected Plasmodium berghei ANKA infected in NMRI mouse assessed as reduction in parasitemia by measuring effective dose administered once daily oral dose for 4 days; format: functional; details: 96 h, time 4 day; procedure, shortened: as §4
Plasmodium falciparum [29] = experiment: Antiplasmodial activity against drug resistant Plasmodium falciparum […] [3H]hypoxanthine incorporation assay; format: functional, organism-based; procedure, shortened: as §5
[30] = AUC in NMRI mouse at 10 mg/kg, po administered as gavage by UPLC-MS/MS analysis; format: ADME, organism-based; parameters: dose 10 mg/kg; details: in vivo; procedure, shortened: as §3
Plasmodium berghei [31] = experiment: Antiplasmodial activity against Plasmodium berghei ANKA infected in NMRI mouse assessed as survival days at 3 mg/kg, po QD for 4 days; format: functional; details: time 4 day
Plasmodium falciparum [32] = experiment: Antiplasmodial activity against drug resistant Plasmodium falciparum 7G8 by [3H]hypoxanthine incorporation assay; format: functional, organism-based; procedure, shortened: as §5
Plasmodium berghei [33] = experiment: Antiplasmodial activity against Plasmodium berghei ANKA infected in NMRI mouse assessed as survival days at 1 mg/kg, po QD for 4 days; format: functional; details: time 4 day
Plasmodium falciparum [34] = experiment: Antiplasmodial activity against late stage (IV/V) Plasmodium falciparum NF54 gametocytes transfected with GFP-LUC assessed as growth inhibition incubated for 72 hrs by mitotracker Red-CMXROS dye based fluorescence microscopic analysis; format: functional, organism-based; details: NF54, 72 h
Procedure, shortened: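 NF54 pfs16-LUC-GFP stage IV–V gametocytes (10% parasitaemia, 0.1% haematocrit) exposed to compound in 0.4% DMSO, three concentrations per log, for 72 h at 37°C under 5% CO2/5% O2/90% N2. MitoTracker Red CM-H2Xros then added for 16 h and viable gametocytes counted by imaging.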

[35] = Intrinsic clearance in rat hepatocytes; format: ADME, cell-based, Hepatocyte

O=C(NCCN1CCCC1)c1cc(NCCC2CCOCC2)nc2ccc(Cl)cc12
CLH [1]: 0.8 mL/min/g
PPB [2]: 77%
Survival (Plasmodium berghei [3]): 8 days
half-life [4]: 2.9 h
Tmax [5]: 0.5 h
solubility kinetic [6]: 230 µM (≈ 99.1 µg/mL)
EC50 (Plasmodium falciparum [7]): 6 nM
Cmax [8]: 193 ng/mL
Papp at 5 h, 10 µM [9]: 4.8 ×10⁻⁶ cm/s
clearance [10]: 34 mL/min/kg
hepatic extraction ratio [11]: 0.76
EC50 (MRC5): 31000 nM
CLH [12]: 2 mL/min/g
Activity (Plasmodium berghei [13]): 90%
CLH [14]: 1 mL/min/g
Survival (Plasmodium berghei [15]): 10 days
EC50 (Plasmodium falciparum [16]): 0.9 nM
EC50 (Plasmodium yoelii): 1 nM
Activity (Plasmodium berghei [17]): 99.9%
bioavailability [18]: 23%
EC50 (Plasmodium falciparum [19]): 0.6 nM
Vd [20]: 7.4 L/kg
EC50 (Plasmodium falciparum [21]): 0.5 nM
EC50 (Plasmodium berghei [22]): 14 nM
Activity (Plasmodium berghei [23]): 99.9%
Activity (Plasmodium berghei [24]): 98%
EC50 (Plasmodium falciparum [25]): 0.7 nM
IC50 [26]: > 11000 nM
EC50 (Plasmodium falciparum [27]): 0.8 nM
ED90 (Plasmodium berghei [28]): 1 mg/kg
EC50 (Plasmodium falciparum [29]): 0.5 nM
AUC [30]: 1210 ng·h/mL
Survival (Plasmodium berghei [31]): 6 days
EC50 (Plasmodium falciparum [32]): 0.7 nM
Survival (Plasmodium berghei [33]): 7 days
EC50 (Plasmodium falciparum [34]): 39 nM
CLH [35]: 3 mL/min/g
